Assay [1] deals with T1, NH(3)-dependent NAD(+) synthetase (Bacillus subtilis (strain 168), UniProt P08164).
T1 sequence (P08164 whole entry): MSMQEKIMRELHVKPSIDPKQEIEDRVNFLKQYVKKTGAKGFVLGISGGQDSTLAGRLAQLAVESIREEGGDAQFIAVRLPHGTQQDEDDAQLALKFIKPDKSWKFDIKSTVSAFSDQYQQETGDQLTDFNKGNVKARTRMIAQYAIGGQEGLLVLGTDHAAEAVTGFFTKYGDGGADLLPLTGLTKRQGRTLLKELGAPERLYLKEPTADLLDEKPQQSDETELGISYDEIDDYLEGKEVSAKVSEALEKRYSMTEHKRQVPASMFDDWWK
Put plainly: Inhibitory activity against Bacillus subtilis NAD synthetase. The method in brief:
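Purified recombinant B. subtilis NAD synthetase (2.0 µg/mL) in coupled assay, pH 8.5: 58.5 mM HEPES, 18.5 mM NH4Cl, 19.5 mM KCl, 9.75 mM MgCl2, 1% EtOH, 0.1 mM NaAD, 0.3% BOG, 40 µg/mL yeast ADH, 0.2 mM ATP, 2.5% DMSO. ATP-started, 10 min, guanidine·HCl stop; NADH read at A340 and fluorescence 460 nm, background-subtracted; IC50 from % inhibition at six concentrations.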

For assay [2], the system named is Pseudomonas aeruginosa. Put plainly: Minimum inhibitory concentration required against Pseudomonas aeruginosa ATCC 27853. In kind it is functional. An outline of the steps:
(§1)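 Broth doubling-dilution MIC run in duplicate series from 50 µg/mL (1% DMSO final). Each tube received 0.01 mL of inoculum from a log-phase culture (5–6 h, 37 °C) adjusted to about 5 × 10^8 CFU/mL. Incubation 20 h at 37 ± 2 °C. MIC is the lowest concentration with no visible growth. Viability, sterility and reference-antibiotic controls included.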

The test system of assay [3] is Bacillus subtilis. Put plainly: Minimum inhibitory concentration required against Bacillus subtilis ATCC 14289. In kind it is functional. The method in brief: as §1
Assay [4] deals with Staphylococcus aureus. Put plainly: Minimum inhibitory concentration required against Staphylococcus aureus ATCC 29213. In kind it is functional. The method in brief: as §1
The test system of assay [5] is Salmonella enteritidis. Put plainly: microbe, parasite or virus in culture. The note with it: Salmonella enterica, ATCC 13076.
For assay [6], the system named is Salmonella enteritidis. The experiment in a line: Minimum inhibitory concentration required against Salmonella enteritidis ATCC 13076. In kind it is functional, Salmonella enterica subsp. enterica serovar Enteritidis. The following applies: Salmonella enterica. An outline of the steps: as §1
Assay [7] concerns Staphylococcus aureus. The experiment in a line: Minimum inhibitory concentration required against Staphylococcus aureus ATCC 33591. In kind it is functional. An outline of the steps: as §1
Assay [8] has as its system Staphylococcus aureus. The experiment in a line: Minimum inhibitory concentration required against Staphylococcus aureus ATCC 33592. In kind it is functional. An outline of the steps:
as §1

The test system of assay [9] is Staphylococcus aureus. Put plainly: Minimum inhibitory concentration required against Staphylococcus aureus ATCC 33593. In kind it is functional. An outline of the steps:
as §1

Converted amounts (≈) assume the structure as drawn.

In assay [1], `O=C(OCCCCCCn1ccc2cc([N+](=O)[O-])ccc21)c1cccnc1` returned an IC50 of over 1000 µM.

Take `C[n+]1cccc(C(=O)OCCCCCCCCCn2ccc3ccccc32)c1`: the IC50 in assay [1] was 48 µM. This lies in the double-digit micromolar range.

Take `O=C(OCCn1ccc2cc([N+](=O)[O-])ccc21)c1cccnc1`: in assay [1], the IC50 is over 1000 µM.

In assay [2], GENTAMICIN yielded an MIC of 2 µM.

Consider `COC(=O)c1cc2cc(OCc3ccccc3)ccc2n1CCCCCCCCCOC(=O)Cc1ccc([N+](C)(C)C)cc1`, for which the MIC was 1.5 µM in [3] and 6.2 µM in [4]. This compound also returned an IC50 in [1] of 18 µM.

`C[N+](C)(C)c1ccc(CC(=O)OCCCCCCn2ccc3cc(OCc4ccccc4)ccc32)cc1`: 69 µM corresponded to half-maximal inhibition in [1] (IC50).

Take `O=C(OCCCn1ccc2cc([N+](=O)[O-])ccc21)c1cccnc1`: in [1], the IC50 is over 1000 µM.

The compound `C[n+]1cccc(C(=O)OCCn2ccc3cc([N+](=O)[O-])ccc32)c1` registered an IC50 in assay [1] of over 1000 µM.

Compound `COC(=O)c1cc2cc(OCc3ccccc3)ccc2n1CCCCCCCCOC(=O)Cc1ccc([N+](C)(C)C)cc1` registered an IC50 in assay [1] of 20 µM.

In assay [1], `C[n+]1cccc(C(=O)OCCCCCCn2ccc3cc(OCc4ccccc4)ccc32)c1` gave an IC50 of 29 µM.

In turn, `O=C(OCCCCCCCCn1ccc2cc([N+](=O)[O-])ccc21)c1cccnc1` displayed an IC50 in assay [1] of over 1000 µM.

For the compound `C[N+](C)(C)c1ccc(CC(=O)OCCCCCn2ccc3cc([N+](=O)[O-])ccc32)cc1`, the IC50 in assay [1] turned out to be 70 µM. This lies in the double-digit micromolar range.

In assay [1], `COC(=O)c1cc2cc(OCc3ccccc3)ccc2n1CCCCCCOC(=O)c1ccc[n+](C)c1` came in with an IC50 of 37 µM.

Consider `COc1cc(Cc2cnc(N)nc2N)cc(OC)c1OC` [TRIMETHOPRIM], for which the IC50 in assay [1] was over 1 µM. For the same compound, the MIC in assay [5] worked out at 0.5 µM (≈ 0.145 µg/mL).

With `C[N+](C)(C)c1ccc(CC(=O)OCCCCCCCCCn2ccc3ccccc32)cc1`, it took 54 µM to reach half-maximal inhibition in assay [1] (IC50).

For `COC(=O)c1cc2ccccc2n1CCCCCCCOC(=O)Cc1ccc([N+](C)(C)C)cc1`, the MIC in [3] was 1.5 µM; in assay [2] it was over 50 µM; in [6], over 50 µM; in [4], 12.5 µM. Moreover, in assay [1], 19 µM corresponded to half-maximal inhibition (IC50).

Take `C[n+]1cccc(C(=O)OCCCCCn2ccc3cc(OCc4ccccc4)ccc32)c1`: the IC50 in assay [1] worked out at 94 µM.

For `COC(=O)c1cc2cc(OCc3ccccc3)ccc2n1CCCCCCCOC(=O)Cc1ccc([N+](C)(C)C)cc1`, the MIC is 1.5 µM in [3]; over 50 µM in assay [2]; over 50 µM in assay [6]; 1.5 µM in [4]; 6.2 µM in [7]; 3.1 µM in assay [8]. This compound gave an MIC in assay [9] of 3.1 µM. Moreover, the IC50 in assay [1] came out at 9 µM.

In assay [1], `COC(=O)c1cc2ccccc2n1CCCCCCCCCOC(=O)c1ccc[n+](C)c1` gave an IC50 of 34 µM.

In [1], `COc1cccc(OC)c1C(=O)N[C@@H]1C(=O)N2[C@@H]1SC(C)(C)[C@@H]2C(=O)O` came in with an IC50 of over 1 µM. The MIC came to 1 µM (≈ 0.38 µg/mL) in assay [4], 32 µM (≈ 12.2 µg/mL) in assay [7], 32 µM (≈ 12.2 µg/mL) in [8] and 32 µM (≈ 12.2 µg/mL) in assay [9].

Take `COC(=O)c1cc2cc(OCc3ccccc3)ccc2n1CCCCCCCCOC(=O)c1cc[n+](C)cc1`: the MIC in [3] is 12.5 µM; in assay [2], over 50 µM; in assay [6], over 50 µM; in [4], 6.2 µM. This compound also gave an IC50 in assay [1] of 10 µM.

In assay [1], `C[N+](C)(C)c1ccc(CC(=O)OCCCCCCCCn2ccc3ccccc32)cc1` came in with an IC50 of 63 µM. In other words, the double-digit micromolar range.

The compound `C[N+](C)(C)c1ccc(CC(=O)OCCCCCCn2ccc3cc([N+](=O)[O-])ccc32)cc1` displayed an IC50 in [1] of 84 µM.

Turning to `C[n+]1cccc(C(=O)OCCCn2ccc3cc([N+](=O)[O-])ccc32)c1`, the IC50 in assay [1] was over 1000 µM.

`C[n+]1cccc(C(=O)OCCCCCn2ccc3cc([N+](=O)[O-])ccc32)c1` yielded an IC50 in assay [1] of 1000 µM.

As to `C[N+](C)(C)c1ccc(CC(=O)OCCCCn2ccc3cc(OCc4ccccc4)ccc32)cc1`, in [1], the IC50 was 84 µM. This IC50 is about 12-fold lower than that of the compound before.

`COC(=O)c1cc2ccccc2n1CCCCCCOC(=O)Cc1ccc([N+](C)(C)C)cc1`: the IC50 in [1] was 24 µM.

For `COC(=O)c1cc2cc(OCc3ccccc3)ccc2n1CCCCCCCOC(=O)c1ccc[n+](C)c1`, the MIC is 6.2 µM in assay [3], over 50 µM in assay [2], over 50 µM in assay [6] and 3.1 µM in [4]. Further, the IC50 in assay [1] came out at 18 µM.

For `C[n+]1cccc(C(=O)OCCCCCCCCn2ccc3cc(OCc4ccccc4)ccc32)c1`, the MIC in assay [3] amounted to 6.2 µM; in assay [2] it was 50 µM; in assay [6] it was 50 µM; in assay [4] it was 1.5 µM; in assay [7] it was 12.5 µM; in [8] it was 6.2 µM. This compound also gave an MIC in [9] of 3.1 µM.

Take `O=C(OCCCCCCCCn1ccc2cc(O)ccc21)c1cccnc1`: the IC50 in assay [1] was over 200 µM.

Compound `COC(=O)c1cc2cc(OCc3ccccc3)ccc2n1CCCCCCCCCOC(=O)c1ccc[n+](C)c1` displayed an IC50 in assay [1] of 27 µM.

As for `COC(=O)c1cc2ccccc2n1CCCCCCCCOC(=O)Cc1ccc([N+](C)(C)C)cc1`, the MIC was 6.2 µM in assay [3], over 50 µM in assay [2], over 50 µM in assay [6] and 3.1 µM in assay [4]. Also, the IC50 in assay [1] was determined as 14 µM.

`C[N+](C)(C)c1ccc(CC(=O)OCCCCCCCCCn2ccc3cc([N+](=O)[O-])ccc32)cc1` showed an IC50 in assay [1] of 24 µM.

The compound `COc1ccc2c(ccn2CCCCCCCOC(=O)c2ccc[n+](C)c2)c1` registered an IC50 in assay [1] of 24 µM.

In the case of `O=C(OCCCCCCCn1ccc2cc([N+](=O)[O-])ccc21)c1cccnc1`, the IC50 in assay [1] was over 1000 µM.

Regarding `C[N+](C)(C)c1ccc(CC(=O)OCCCCn2ccc3cc([N+](=O)[O-])ccc32)cc1`, the IC50 in assay [1] stood at 89 µM.

As for `CO[C@H]1/C=C/O[C@@]2(C)Oc3c(C)c(O)c4c(O)c(c(/C=N/N5CCN(C)CC5)c(O)c4c3C2=O)NC(=O)/C(C)=C\C=C\[C@H](C)[C@H](O)[C@@H](C)[C@@H](O)[C@@H](C)[C@H](OC(C)=O)[C@@H]1C` [RIFAMPIN], the MIC in [3] stood at 1 µM (≈ 0.823 µg/mL). This compound displayed an IC50 in [1] of over 1 µM.

On to `O=C(OCCCCn1ccc2cc([N+](=O)[O-])ccc21)c1cccnc1`, for which, in assay [1], the IC50 was over 1000 µM.

Regarding `C[n+]1cccc(C(=O)OCCOCCOCCn2ccc3cc(OCc4ccccc4)ccc32)c1`, the MIC in assay [3] and in assay [4] was over 50 µM in each case. In assay [1], this compound had an IC50 of over 200 µM.

`C[n+]1cccc(C(=O)OCCCCCCCn2ccc3ccccc32)c1`: in assay [1], the IC50 was found to be 95 µM.

Compound `C[n+]1cccc(C(=O)OCCCCCCn2ccc3cc([N+](=O)[O-])ccc32)c1` showed an IC50 in [1] of 500 µM.

Regarding `C[N+](C)(C)c1ccc(CC(=O)OCCCCCCCCn2ccc3cc(OCc4ccccc4)ccc32)cc1`, the MIC in assay [3] was 1.5 µM; in assay [2] it was over 50 µM; in assay [6] it was over 50 µM; in assay [4] it was 3.1 µM. In [1], this compound gave an IC50 of 20 µM.

As to `COC(=O)c1cc2cc(OCc3ccccc3)ccc2n1CCCCCCOC(=O)Cc1ccc([N+](C)(C)C)cc1`, the concentration for half-maximal inhibition (IC50) in assay [1] is 12 µM. In other words, the double-digit micromolar range.

`COC(=O)c1cc2ccccc2n1CCCCCCCCOC(=O)c1cc[n+](C)cc1` came in with an IC50 in assay [1] of 44 µM.

In assay [1], `C[n+]1cccc(C(=O)OCCCCn2ccc3cc([N+](=O)[O-])ccc32)c1` displayed an IC50 of over 1000 µM.

In assay [1], `COC(=O)c1cc2ccccc2n1CCCCCCCOC(=O)c1ccc[n+](C)c1` returned an IC50 of 34 µM. This counts as double-digit micromolar.

`O=C(OCCCCCn1ccc2cc([N+](=O)[O-])ccc21)c1cccnc1` had an IC50 in assay [1] of over 1000 µM.

Turning to `C[N+](C)(C)c1ccc(CC(=O)OCCCCCn2ccc3cc(OCc4ccccc4)ccc32)cc1`, the IC50 in assay [1] was 60 µM.

In general, IC50 refers to the concentration at which inhibition is half-maximal. Read a low IC50 as higher potency.

Source of the values: ChEMBL document CHEMBL1145859, “Tethered dimers as NAD synthetase inhibitors with antibacterial activity” (J Med Chem, 2003).
